From ChEMBL document CHEMBL3997782, “Methoxylated 2'-hydroxychalcones as antiparasitic hit compounds” (Eur J Med Chem, 2017)

How the values were obtained:
[1] = Cytotoxicity against human THP1 cells by MTT assay; assay type: cell-based; details: THP-1 cells
In short: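 THP-1 cells differentiated to macrophages with PMA, viability read by colorimetric MTT. CC50 and NOAEL are the arithmetic mean of at least two independent determinations, each run in triplicate.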

[2] = test system: Leishmania infantum; test: Anti-parasitic activity against Leishmania infantum amastigotes infected in human THP1 cells at 50 uM after 5 days by Giemsa staining based assay relative to control; assay type: functional, cell-based; details: THP-1, 120 h
In short: (§1)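 Intracellular L. infantum amastigotes in host cells, imaged by high-content automated imaging. Host cell number, infected cells and parasites per infected cell were counted. Infection Ratio = infected cells / total cells.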

[3] = test system: Leishmania infantum; test: Anti-parasitic activity against Leishmania infantum amastigotes infected in human THP1 cells after 5 days by Giemsa staining based assay; assay type: functional, cell-based; details: THP-1, 120 h; in short: as §1
[4] = Selectivity index, ratio of CC50 for human THP1 cells to EC50 for anti-parasitic activity against Leishmania infantum amastigotes infected in human THP1 cells; assay type: toxicity, cell-based; details: THP-1 cells, read-out: Ratio CC50/EC50
In short: (§2)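 SI = CC50 in PMA-differentiated THP-1 macrophages (MTT) divided by the antiparasitic EC50.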

[5] = test system: Trypanosoma cruzi; test: Anti-parasitic activity against Trypanosoma cruzi Y promastigotes infected in HG39 cells at 10 uM by qPCR analysis relative to control; assay type: functional, cell-based; details: in the assay text read “trypomastigotes” for “promastigotes”
In short: (§3)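 Confluent HG39 cells (3 x 10^6 per well) infected at a 1:1 ratio with blood-derived T. cruzi Y strain trypomastigotes. Growth inhibition was read as parasite gDNA by TaqMan probe-based quantitative real-time PCR.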

[6] = test system: Trypanosoma cruzi; test: Anti-parasitic activity against Trypanosoma cruzi Y promastigotes infected in HG39 cells by qPCR analysis; assay type: functional, cell-based; details: in the assay text read “trypomastigotes” for “promastigotes”; in short: as §3
[7] = Cytotoxicity against human A549 cells assessed as cell growth at 10 uM by Cell titer-Glo assay relative to control; assay type: cell-based; details: read-out: Activity
In short: (§4)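 A549 and WI-38 cells grown in DMEM with 10% v/v FCS, streptomycin 100 µg/ml and penicillin G 100 U/ml. Cell number read as cellular ATP by CellTiter-Glo luminescence. Growth 60–100% scored non-cytotoxic, 0–60% cytostatic, below 0 cytotoxic.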

[8] = Cytotoxicity against human […] cells assessed as cell growth at 10 uM by Cell titer-Glo assay relative to control; assay type: cell-based; details: WI-38 cells, read-out: Activity; in short: as §4
[9] = test system: 786-0; test: Mitochondrial toxicity in human 786-O cells at 10 uM by mitotracker red chloromethyl-Xrosamine staining based-uptake method relative to control; assay type: cell-based; details: 786-0, 10 µM
In short: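 786-O renal carcinoma cells kept in RPMI-1640 with 2 mM glutamine, 10% v/v FCS, streptomycin 100 µg/ml and penicillin G 100 U/ml. Mitochondrial toxicity monitored by MitoTracker Red CMXRos uptake with high-content imaging.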

[10] = target: Aurora kinase B (Homo sapiens, UniProt Q96GD4); test: Inhibition of N-terminal-GST-tagged recombinant full length human Aurora B expressed in baculovirus infected Sf9 cells at 10 uM using native Swine Myelin Basic Protein as substrate measured after 60 mins by ADP-Glo assay relative to control; details: probe native Swine Myelin Basic Protein
Sequence of Aurora kinase B (Q96GD4 whole entry): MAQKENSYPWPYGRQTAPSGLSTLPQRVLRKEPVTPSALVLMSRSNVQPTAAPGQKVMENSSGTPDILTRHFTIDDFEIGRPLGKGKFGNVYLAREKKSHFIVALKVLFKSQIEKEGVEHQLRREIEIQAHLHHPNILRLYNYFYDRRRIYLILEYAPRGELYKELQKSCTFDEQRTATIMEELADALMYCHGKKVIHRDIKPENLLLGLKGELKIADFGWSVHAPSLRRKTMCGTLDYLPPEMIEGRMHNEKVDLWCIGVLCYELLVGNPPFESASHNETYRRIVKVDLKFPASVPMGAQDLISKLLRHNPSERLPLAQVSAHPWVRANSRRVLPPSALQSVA
In short: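 Aurora B kinase activity measured by ADP-Glo, which detects ADP formed through a coupled luciferase luminescence read-out.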

[11] = target: hERG (KCNH2) (Homo sapiens, UniProt Q12809); test: Inhibition of human ERG at 10 uM by Tracer Red dye based fluorescence polarization assay relative to control; details: probe Tracer Red dye
Sequence of hERG (KCNH2) (Q12809 whole entry): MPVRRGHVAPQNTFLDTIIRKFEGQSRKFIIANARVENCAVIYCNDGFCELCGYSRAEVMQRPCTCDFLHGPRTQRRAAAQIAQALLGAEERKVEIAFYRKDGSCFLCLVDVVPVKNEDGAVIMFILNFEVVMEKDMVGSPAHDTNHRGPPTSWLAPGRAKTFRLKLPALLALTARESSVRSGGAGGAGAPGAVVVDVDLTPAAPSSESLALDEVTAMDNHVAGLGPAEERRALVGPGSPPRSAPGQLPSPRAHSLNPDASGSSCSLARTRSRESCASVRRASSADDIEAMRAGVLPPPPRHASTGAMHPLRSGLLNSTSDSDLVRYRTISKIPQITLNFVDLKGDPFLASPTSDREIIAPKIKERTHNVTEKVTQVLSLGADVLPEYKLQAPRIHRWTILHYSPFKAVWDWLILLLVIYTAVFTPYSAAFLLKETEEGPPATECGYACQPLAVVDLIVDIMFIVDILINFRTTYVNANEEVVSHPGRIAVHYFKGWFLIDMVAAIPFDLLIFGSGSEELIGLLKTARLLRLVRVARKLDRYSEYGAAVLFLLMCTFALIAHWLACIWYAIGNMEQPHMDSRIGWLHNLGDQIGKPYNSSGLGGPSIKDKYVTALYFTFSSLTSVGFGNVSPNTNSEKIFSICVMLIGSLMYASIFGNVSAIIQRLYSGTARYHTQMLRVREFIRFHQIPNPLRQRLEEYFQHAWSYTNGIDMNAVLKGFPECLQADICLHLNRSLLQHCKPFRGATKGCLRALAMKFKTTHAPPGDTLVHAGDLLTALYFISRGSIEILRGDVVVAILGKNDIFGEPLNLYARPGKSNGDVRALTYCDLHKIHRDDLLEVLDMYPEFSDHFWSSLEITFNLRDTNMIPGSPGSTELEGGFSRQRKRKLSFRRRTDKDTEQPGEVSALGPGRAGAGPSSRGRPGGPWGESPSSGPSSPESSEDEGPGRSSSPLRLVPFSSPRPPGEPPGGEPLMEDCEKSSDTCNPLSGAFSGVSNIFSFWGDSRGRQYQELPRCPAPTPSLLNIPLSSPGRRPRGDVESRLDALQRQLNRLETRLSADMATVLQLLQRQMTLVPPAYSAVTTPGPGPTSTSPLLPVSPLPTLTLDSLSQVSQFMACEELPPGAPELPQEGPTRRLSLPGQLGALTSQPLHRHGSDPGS

[12] = target: T1, CYP1A2 (Homo sapiens, UniProt P05177); test: Inhibition of human CYP1A2 expressed in baculovirus-infected insect cells at 10 uM using Luciferin-1A2 as substrate in presence of NADPH by P450-Glo luminescence assay relative to control; assay type: ADME; details: probe Luciferin-1A2
T1 sequence (P05177 whole entry): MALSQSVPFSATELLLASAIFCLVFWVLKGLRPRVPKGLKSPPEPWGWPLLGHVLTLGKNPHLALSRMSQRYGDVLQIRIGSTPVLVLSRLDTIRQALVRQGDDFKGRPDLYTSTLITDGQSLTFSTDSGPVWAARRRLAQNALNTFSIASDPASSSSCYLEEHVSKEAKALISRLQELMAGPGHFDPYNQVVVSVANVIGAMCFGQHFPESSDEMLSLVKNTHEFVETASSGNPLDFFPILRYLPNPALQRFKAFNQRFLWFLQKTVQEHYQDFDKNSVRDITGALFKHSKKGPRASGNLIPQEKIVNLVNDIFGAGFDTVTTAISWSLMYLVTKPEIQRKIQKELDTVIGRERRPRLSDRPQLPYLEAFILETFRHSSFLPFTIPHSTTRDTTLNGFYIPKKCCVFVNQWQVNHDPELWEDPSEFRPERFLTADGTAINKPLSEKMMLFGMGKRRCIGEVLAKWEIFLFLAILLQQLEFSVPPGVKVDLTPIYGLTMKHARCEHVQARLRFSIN
In short: (§5)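 CYP enzymes as microsomal preparations from baculovirus-infected insect cells, run on the P450-Glo luminogenic substrate platform. A fall in light output indicates inhibition.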

[13] = target: CYP2C9 (Homo sapiens, UniProt P11712); test: Inhibition of human CYP2C9 expressed in baculovirus-infected insect cells at 10 uM using Luciferin-H as substrate in presence of NADPH by P450-Glo luminescence assay relative to control; details: probe Luciferin-H
Sequence of CYP2C9 (P11712 whole entry): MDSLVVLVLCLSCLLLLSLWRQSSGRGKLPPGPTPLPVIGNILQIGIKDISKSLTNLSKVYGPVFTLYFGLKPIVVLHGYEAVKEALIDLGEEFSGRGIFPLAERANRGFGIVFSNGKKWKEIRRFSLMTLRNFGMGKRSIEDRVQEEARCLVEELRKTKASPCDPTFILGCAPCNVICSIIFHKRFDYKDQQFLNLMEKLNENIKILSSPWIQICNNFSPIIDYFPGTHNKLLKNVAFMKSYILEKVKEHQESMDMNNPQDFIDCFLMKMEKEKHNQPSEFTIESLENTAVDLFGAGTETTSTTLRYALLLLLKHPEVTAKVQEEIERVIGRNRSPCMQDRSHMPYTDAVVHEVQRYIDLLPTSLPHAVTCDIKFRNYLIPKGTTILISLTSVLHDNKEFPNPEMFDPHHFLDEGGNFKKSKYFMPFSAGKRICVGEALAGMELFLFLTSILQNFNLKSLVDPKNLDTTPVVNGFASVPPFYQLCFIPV

[14] = target: CYP2C19 (Homo sapiens, UniProt P33261); test: Inhibition of human CYP2C19 expressed in baculovirus-infected insect cells at 10 uM using Luciferin-H EGE as substrate in presence of NADPH by P450-Glo luminescence assay relative to control; assay type: ADME; details: probe Luciferin-H EGE; in short: as §5
Sequence of CYP2C19 (P33261 whole entry): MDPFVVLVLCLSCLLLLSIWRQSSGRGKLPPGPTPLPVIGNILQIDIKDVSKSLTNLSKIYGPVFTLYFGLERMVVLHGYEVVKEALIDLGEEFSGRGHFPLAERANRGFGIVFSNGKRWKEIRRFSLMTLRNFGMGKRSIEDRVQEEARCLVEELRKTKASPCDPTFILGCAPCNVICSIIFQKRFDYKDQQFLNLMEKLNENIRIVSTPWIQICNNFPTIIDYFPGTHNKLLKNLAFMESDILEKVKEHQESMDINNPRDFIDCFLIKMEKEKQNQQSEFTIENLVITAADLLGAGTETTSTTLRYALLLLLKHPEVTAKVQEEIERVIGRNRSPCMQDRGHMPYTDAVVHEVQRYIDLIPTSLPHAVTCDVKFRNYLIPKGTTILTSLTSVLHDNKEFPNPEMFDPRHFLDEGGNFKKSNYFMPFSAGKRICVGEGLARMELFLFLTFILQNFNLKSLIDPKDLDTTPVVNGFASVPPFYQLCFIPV

[15] = target: CYP2D6 (Homo sapiens, UniProt P10635); test: Inhibition of human CYP2D6 expressed in baculovirus-infected insect cells at 10 uM using Luciferin-ME EGE as substrate in presence of NADPH by P450-Glo luminescence assay relative to control; assay type: ADME; details: probe Luciferin-ME EGE; in short: as §5
Sequence of CYP2D6 (P10635 whole entry): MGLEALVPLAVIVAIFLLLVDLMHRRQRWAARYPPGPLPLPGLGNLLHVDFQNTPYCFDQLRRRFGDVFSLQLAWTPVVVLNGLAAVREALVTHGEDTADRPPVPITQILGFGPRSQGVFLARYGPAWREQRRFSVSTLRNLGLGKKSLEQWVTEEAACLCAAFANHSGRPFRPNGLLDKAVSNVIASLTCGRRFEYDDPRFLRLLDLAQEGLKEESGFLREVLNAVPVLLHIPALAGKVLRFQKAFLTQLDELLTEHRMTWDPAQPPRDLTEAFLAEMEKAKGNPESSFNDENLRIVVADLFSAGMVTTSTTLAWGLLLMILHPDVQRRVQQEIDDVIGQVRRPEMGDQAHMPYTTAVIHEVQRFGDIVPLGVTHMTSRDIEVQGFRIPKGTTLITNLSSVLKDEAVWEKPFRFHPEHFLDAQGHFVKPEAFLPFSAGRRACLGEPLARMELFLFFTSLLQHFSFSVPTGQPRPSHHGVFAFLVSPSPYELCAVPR

[16] = target: CYP3A4 (Homo sapiens, UniProt P08684); test: Inhibition of human CYP3A4 expressed in baculovirus-infected insect cells at 10 uM using Luciferin-PFBE as substrate in presence of NADPH by P450-Glo luminescence assay relative to control; assay type: ADME; details: probe Luciferin-PFBE
Sequence of CYP3A4 (P08684 whole entry): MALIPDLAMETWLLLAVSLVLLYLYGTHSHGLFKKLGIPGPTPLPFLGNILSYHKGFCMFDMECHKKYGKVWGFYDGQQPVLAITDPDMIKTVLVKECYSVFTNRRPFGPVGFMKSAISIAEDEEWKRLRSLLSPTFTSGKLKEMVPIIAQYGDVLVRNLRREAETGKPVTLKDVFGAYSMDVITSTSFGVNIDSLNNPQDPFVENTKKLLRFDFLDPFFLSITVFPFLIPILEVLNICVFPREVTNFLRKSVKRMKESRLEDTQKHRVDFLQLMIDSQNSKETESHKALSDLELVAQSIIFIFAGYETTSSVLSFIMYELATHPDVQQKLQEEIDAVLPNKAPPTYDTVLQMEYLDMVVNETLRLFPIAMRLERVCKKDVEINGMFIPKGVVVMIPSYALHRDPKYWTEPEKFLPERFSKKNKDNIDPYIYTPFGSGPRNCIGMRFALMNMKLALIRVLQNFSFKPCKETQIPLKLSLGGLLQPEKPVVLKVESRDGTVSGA

[17] = Lipophilicity, log P of the compound; assay type: physicochemical; details: octanol/water
[18] = test system: Trypanosoma brucei brucei; test: Anti-parasitic activity against bloodstream form of Trypanosoma brucei brucei Lister 427 after 72 hrs by resazurin-based assay; assay type: functional; details: Lister 427, 72 h
In short: (§6)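 Bloodstream-form T. brucei, modified resazurin-based viability assay. EC50 is the arithmetic mean of at least two independent determinations, each run in triplicate.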

[19] = test system: Trypanosoma brucei brucei; test: Anti-parasitic activity against bloodstream form of Trypanosoma brucei brucei Lister 427 at 10 uM after 72 hrs by resazurin-based assay relative to control; assay type: functional; details: Lister 427, 72 h; in short: as §6
[20] = Selectivity index, ratio of CC50 for human THP1 cells to EC50 for anti-parasitic activity against bloodstream form of Trypanosoma brucei brucei Lister 427; assay type: toxicity; details: THP-1 cells, read-out: Ratio CC50/EC50; in short: as §2
[21] = test system: Trypanosoma brucei; test: Anti-parasitic activity against Trypanosoma brucei 427; assay type: functional
[22] = Cytotoxicity against human A549 cells assessed as cell growth by Cell titer-Glo assay; assay type: cell-based; in short: as §4
[23] = target: T2, Cytochrome P450 1A2 (Homo sapiens, UniProt P05177); test: Inhibition of human CYP1A2 expressed in baculovirus-infected insect cells using Luciferin-1A2 as substrate in presence of NADPH by P450-Glo luminescence assay; assay type: ADME; in short: as §5
T2 sequence (P05177 whole entry): T1 sequence (P05177 whole entry)

[24] = target: Cytochrome P450 2C19 (Homo sapiens, UniProt P33261); test: Inhibition of human CYP2C19 expressed in baculovirus-infected insect cells using Luciferin-H EGE as substrate in presence of NADPH by P450-Glo luminescence assay; assay type: ADME; in short: as §5
Sequence of Cytochrome P450 2C19 (P33261 whole entry): as the sequence (P33261 whole entry) above

[25] = target: Cytochrome P450 2D6 (Homo sapiens, UniProt P10635); test: Inhibition of human CYP2D6 expressed in baculovirus-infected insect cells using Luciferin-ME EGE as substrate in presence of NADPH by P450-Glo luminescence assay; assay type: ADME; in short: as §5
Sequence of Cytochrome P450 2D6 (P10635 whole entry): as the sequence (P10635 whole entry) above

EC50 [3] [µM]	inhibition at 1 h, 10 µM [10] [%]	inhibition at 10 µM [12] [%]	inhibition at 10 µM [13] [%]	inhibition at 10 µM [14] [%]	inhibition at 10 µM [15] [%]	inhibition at 10 µM [16] [%]	logP [17]	EC50 [18] [µM]	Compound	CC50 [1] [µM]	inhibition at 50 µM [2] [%]	selectivity ratio [4]	inhibition at 10 µM [5] [%]	viability at 10 µM [7] [%]	viability at 10 µM [8] [%]	Activity [9] [%]	inhibition at 10 µM [11] [%]	inhibition at 10 µM [19] [%]	selectivity ratio [20]	also measured
30.6	-23.6	1.2	57.6	67.5	65.1	-10	3.49		COc1ccc(C(=O)/C=C/c2cc(OC)c(OC)c(OC)c2)c(O)c1	> 100	71	> 1.6	60	127	78.1	1.1	34.7			EC50 [6]: < 10 µM
42.4	-8.1	13.3	60.9	84.6	88.3	-3.1	3.47	4.4	COc1ccc(O)c(C(=O)/C=C/c2cc(OC)c(OC)c(OC)c2)c1	> 25	43	> 1	1	108	73.9	-6.4	9.5	100	≥ 6	
22.2	-4.2	-3.1	27	75.7	-24.9	18.7	3.5	7.4	COc1cc(O)c(C(=O)/C=C/c2cc(OC)c(OC)c(OC)c2)cc1OC	> 25	88	> 2	0	115	88.5	10	7.1	91	≥ 3	

The next lines start with the compound.

Compound	EC50 [3] [µM]	inhibition at 1 h, 10 µM [10] [%]	inhibition at 10 µM [12] [%]	inhibition at 10 µM [13] [%]	inhibition at 10 µM [14] [%]	inhibition at 10 µM [15] [%]	inhibition at 10 µM [16] [%]	logP [17]	EC50 [18] [µM]	CC50 [1] [µM]	inhibition at 50 µM [2] [%]	selectivity ratio [4]	inhibition at 10 µM [5] [%]	viability at 10 µM [7] [%]	viability at 10 µM [8] [%]	Activity [9] [%]	inhibition at 10 µM [11] [%]	inhibition at 10 µM [19] [%]	selectivity ratio [20]	also measured
COc1cc(O)c(C(=O)/C=C/c2ccccc2)c(OC)c1 [FLAVOKAWAIN B]								3.9												EC50 [21]: 6.2 µM
N=C(N)c1ccc(OCCCCCOc2ccc(C(=N)N)cc2)cc1 [PENTAMIDINE]									0.00155											GI50 [22]: > 100 µM; IC50 [23]: > 100 µM; IC50 [24]: > 100 µM; IC50 [25]: 24.8 µM
